GSTO1 inh – GSTO1 inhibition, counter-screen for RBBP9 inhibitors; actives 1.1% (n = 300,000); inhibition, % at 5.96 µM; recombinant GSTO1, activity-based probe fluorescence polarization;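 active = inhibition above the campaign mean inhibition plus 3 SD, cut at about 35% in these data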
PAD4 inh – inhibitors of human PAD4; Q9UM07; recombinant PAD4, RCA probe fluorescence polarization; inhibition, % at 6.36 µM; actives 0.41% (n = 330,000); AID 485272;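 active = percent inhibition above a cutoff equal to the mean of all tested compounds plus 3 SD, cut at about 15% in these data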
Apaf1 inhib – human Apaf-1 inhibition; reconstituted apoptosome caspase-3 activity, DEVD-Rh110 fluorescence; actives 0.71% (n = 330,000); AID 489030; inhibition, % at 20 µM; active = inhibition of at least 40% at 20 µM
Target sequence (O14727 whole entry, looked up): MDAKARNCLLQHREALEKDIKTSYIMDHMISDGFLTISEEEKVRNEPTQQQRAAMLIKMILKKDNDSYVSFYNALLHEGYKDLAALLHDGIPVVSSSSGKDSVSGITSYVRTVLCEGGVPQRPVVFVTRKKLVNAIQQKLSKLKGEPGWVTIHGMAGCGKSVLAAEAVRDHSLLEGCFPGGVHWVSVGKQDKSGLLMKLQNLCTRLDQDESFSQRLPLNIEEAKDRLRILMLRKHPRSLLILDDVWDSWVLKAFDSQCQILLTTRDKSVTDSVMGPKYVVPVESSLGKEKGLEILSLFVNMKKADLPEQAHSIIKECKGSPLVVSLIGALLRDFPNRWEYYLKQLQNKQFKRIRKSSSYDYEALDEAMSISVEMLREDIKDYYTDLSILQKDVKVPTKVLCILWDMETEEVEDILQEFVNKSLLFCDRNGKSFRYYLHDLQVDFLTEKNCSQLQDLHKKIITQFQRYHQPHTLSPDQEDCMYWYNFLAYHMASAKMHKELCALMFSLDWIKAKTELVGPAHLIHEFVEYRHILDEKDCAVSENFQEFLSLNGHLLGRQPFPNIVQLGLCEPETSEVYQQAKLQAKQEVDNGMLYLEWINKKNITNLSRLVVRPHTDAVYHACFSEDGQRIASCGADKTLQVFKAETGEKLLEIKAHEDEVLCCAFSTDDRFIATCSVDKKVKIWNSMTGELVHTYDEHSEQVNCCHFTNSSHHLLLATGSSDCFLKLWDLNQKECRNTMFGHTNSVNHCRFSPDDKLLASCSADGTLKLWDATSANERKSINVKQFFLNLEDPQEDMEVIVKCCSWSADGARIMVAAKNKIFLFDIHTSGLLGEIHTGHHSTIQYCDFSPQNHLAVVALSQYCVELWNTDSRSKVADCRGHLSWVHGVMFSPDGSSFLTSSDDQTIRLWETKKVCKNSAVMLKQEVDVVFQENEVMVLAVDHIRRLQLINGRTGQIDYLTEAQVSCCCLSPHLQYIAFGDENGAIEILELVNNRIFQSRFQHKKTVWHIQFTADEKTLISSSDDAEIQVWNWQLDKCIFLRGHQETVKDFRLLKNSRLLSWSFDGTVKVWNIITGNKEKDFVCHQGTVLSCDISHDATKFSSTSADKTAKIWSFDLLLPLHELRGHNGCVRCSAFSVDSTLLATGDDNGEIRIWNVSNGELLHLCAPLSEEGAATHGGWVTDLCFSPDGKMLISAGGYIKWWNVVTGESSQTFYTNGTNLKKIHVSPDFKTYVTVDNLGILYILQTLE
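Material: biochemical Apaf-1 apoptosome reconstitution. Medium: Hepes buffer, pH 7.5. Also added: cytochrome c activation, bis-DEVD rhodamine 110 substrate. Timing: 30 min compound preincubation, 50 min activation, room temperature. Measured by: rhodamine 110 fluorescence at Ex 480/Em 540 nm.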
CTSL1 counter – blocks F. hepatica cathepsin L1 in PFM18AAP counter-screen; recombinant F. hepatica cathepsin L1, Z-Leu-Arg-MCA fluorescence; inhibition, % at 5.96 µM; actives 0.49% (n = 300,000);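 active = inhibition above the mean of all tested compounds plus 3 SD, set per screening campaign, cut at about 17% in these data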
TDP2 absorb – TDP2 (human) inhibition, absorbance primary screen. recombinant TDP2, T5PNP hydrolysis, p-nitrophenol absorbance 415 nm. actives 0.34% (n = 370,000). AID 720702. inhibition, % at 12.8 µM. O95551;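 active = inhibition above the mean of all tested compounds plus 3 SD, set per campaign, cut at about 25% in these data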
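test system = human TDP2 enzyme | input = TDP2 enzyme at 120 nM final | medium = 50 mM Tris-HCl pH 7.5 with Mg2+, KCl, DTT, BSA | also added = T5PNP substrate, 5 mM | times = 2 h at 37 °C | technique = epi absorbance | benchmarks = high control without enzyme, low control DMSO plus TDP2 | replication = each compound tested once, singlicate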
GSTO1 inh conf – GSTO1 (human) inhibition, confirmation; shares compounds with GSTO1 inh; recombinant GSTO1, probe fluorescence polarization; inhibition, % at 5.96 µM; actives 54% (n = 2,400); AID 2176;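 active = inhibition above the primary screen's cutoff, its mean inhibition plus 3 SD, cut at about 35% in these data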;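 also: loss of polarization as inhibitors block binding of rhodamine sulfonate ester activity probe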
GSTO1 ABPP inh – inhibitors of recombinant human GSTO1; actives 30% (n = 130); gel ABPP SE-Rh probe fluorescence; inhibition, % at 1 µM; shares compounds with GSTO1 inh; AID 463110;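 active = inhibition of the enzyme GSTO1 above about 75%, limit read from the data; inactive = inhibition below that limit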
Numbers stand for hits; . = inactive; / = not tested or not shown. Compounds with a hit are over-represented: about 1.8% of the library has one in this group of screens.

SMILES | GSTO1 inh | PAD4 inh | Apaf1 inhib | CTSL1 counter | TDP2 absorb | GSTO1 inh conf | others
O=C(NNc1cc(Br)c(O)c(Br)c1)c1ccccc1 | 64.9 | . | . | . | . | .
C#CCN1C(=O)C(O)(CC(=O)c2ccc3c(c2)OCCO3)c2ccccc21 (stereo not given) | . | . | . | . | . | /
Cc1ccc(/C=C2\SC(=S)N(CCC(=O)NNC(=O)c3cccnc3)C2=O)cc1 | 39 | . | . | . | . | .
COc1cc(OC)c([N+](=O)[O-])cc1/C=N/NC(=O)c1ccncc1 | 49 | . | . | . | . | .
CCCCc1c(-c2ccccc2OC)ncn1Cc1ccccc1C | / | / | / | / | . | /
CC(C)(C)c1ccc(O)c(N)c1 | 38.4 | . | . | . | / | .
O=C(CNC(=O)c1cccs1)N=Nc1c(O)[nH]c2ccc([N+](=O)[O-])cc12 | 39 | . | . | . | . | .
O=C1NCCCc2c1oc1ccc(O)cc21 | . | . | . | . | . | /
CCCN(C(=O)CCl)C1=CCCCC1 | 38.2 | . | . | . | . | 57.9 | GSTO1 ABPP inh=.
COc1ccc(C(=O)OCCN2CCN(C3CN(Cc4cn(Cc5cccc(F)c5)nn4)S(=O)(=O)C3)CC2)cc1OC (stereo not given) | / | / | / | / | . | /
O=C1/C(=C\c2ccc(O)c(O)c2)N=C2CCCCCN12 | 44.4 | . | . | . | . | .
CCOC(=O)Cc1csc(NC(=O)Cn2cnc3c2c(=O)n(C)c(=O)n3C)n1 | . | . | . | . | . | /
CC1CCCN(CCOCCOc2ccc(Br)cc2Cl)C1 (stereo not given) | . | . | . | . | . | /
Cc1ccc(C=C2C(Cl)=C(Cl)C(Cl)=C2Cl)cc1 | 45.1 | . | . | . | / | .
CCOc1cc(CNc2ccc(O)cc2)cc(Br)c1OCc1ccccc1F | 80.4 | . | . | . | / | .
Cc1ccc(NC(=O)CCc2ccc(C)o2)c(C)c1 | . | . | . | . | . | /
Cc1ccc2c(c1)c1c3n2CCN(C(=O)CCl)C3CCC1 (stereo not given) | 93.2 | . | . | 39.4 | . | 93.1 | GSTO1 ABPP inh=85.0
Cc1cc(N=Cc2c(O)n(-c3cccc(C(F)(F)F)c3)c(=O)c3ccccc23)no1 | . | . | . | . | . | /
O=C(OCC(=O)N1CCCCC1)c1cc(NS(=O)(=O)c2ccc(Cl)c([N+](=O)[O-])c2)ccc1O | 51.2 | . | . | . | . | 56.5
CCOC(=O)C1=C(SCC)c2cc3c(n2C1=O)CCCC3 | 38 | . | . | . | . | .
COc1ccc(-c2cc(-c3nnc(SCC(=O)Nc4ccc(OCc5ccccc5)cc4)n3N)[nH]n2)cc1 | / | / | / | / | . | /
COc1cc(CNc2ccc(S(N)(=O)=O)cc2)ccc1OCc1ccccc1F | / | / | / | / | . | /
COc1cc(-c2nnc(SCC(=O)c3ccc(C)cc3)o2)cc(OC)c1OC | 37.9 | . | . | . | . | .
NS(=O)(=O)c1ccc(NCCCn2ccnc2)c([N+](=O)[O-])c1 | . | . | . | . | . | /
COc1ccccc1/C=C1\SC(=O)N(CCC(=O)NNC(=O)c2ccccc2Cl)C1=O | 51 | . | . | . | . | .
SMILES | GSTO1 inh | PAD4 inh | Apaf1 inhib | CTSL1 counter | TDP2 absorb | GSTO1 inh conf | others
O=C(O)c1cccc2c1C(=O)c1ccccc1C2=O | . | . | . | . | . | /
CN(Cc1c(O)ccc2c1oc(=O)c1ccccc12)C1CCCCC1 | 46.3 | . | . | . | . | 42.0
COC(=O)c1ccc2nc(-c3cccc(Cl)c3)c(Cc3ccccc3C(F)(F)F)n2c1 | / | / | / | / | . | /
O=C(O)Cc1c[nH]c2cccc(O)c12 | 42.3 | . | . | . | . | .
NC(=S)N=Nc1c(O)[nH]c2ccc(F)cc12 | . | . | . | . | . | /
Cc1cccc(-c2cccc3c4c([nH]c23)[C@@H]2C[C@H]3[C@@H](CN2CC4)[C@H](C)ON3C)c1 | / | / | / | / | . | /
O=C(CSc1ncc(-c2ccccc2)n1C1CCCC1)N1CCc2ccccc21 | 39.3 | . | . | . | . | .
O=C(CCn1cnc(-c2ccccc2)c1-c1ccccc1)N/N=C/c1ccc(O)cc1 | . | . | . | . | . | /
CCOc1cc(C2C3=C(CCCC3=O)N(CCC(=O)O)C3=C2C(=O)CCC3)ccc1OS(=O)(=O)c1ccc(C)cc1 | 77.7 | . | . | . | . | 69.8
CCS(=O)(=O)c1ccccc1C(=O)NC1CCCc2ccccc21 (stereo not given) | . | . | . | . | . | /
Cc1ccc(NC(=O)CCl)c(C)c1 | 82 | . | . | . | . | 91
COc1cc(CNc2ccc(N3CCCCC3)cc2)ccc1OCC(=O)NC(C)(C)C | 47.3 | . | . | . | . | .
CC(Oc1ccccc1)C(=O)N=Nc1c(O)[nH]c2ccc([N+](=O)[O-])cc12 (stereo not given) | 61 | . | . | . | . | 74
CC(=O)C1=C(c2ccc(Br)cc2)C(=O)c2ccccc2C1=O | 38.6 | . | / | . | . | .
COC(=O)c1ccc(CC(=O)c2c(C)cc(O)cc2O)o1 | 43.2 | . | . | . | . | .
CCOc1ccc(-n2c(COc3ccccc3)nnc2SCC(=O)Nc2ccc3c(c2)OCCO3)cc1 | / | / | / | / | . | /
O=C(NC1CCCCC1)C(c1cccnc1)N(C(=O)CCl)c1ccccc1Cl (stereo not given) | 87.7 | . | . | . | . | 83.5 | GSTO1 ABPP inh=.
C=CCCC1CN(Cc2ccc(OC)cc2)S(=O)(=O)c2c(cccc2N2CCCCC2)O1 (stereo not given) | / | / | / | / | . | /
O=C(c1cccs1)[C@@H]1[C@@H]2C(=O)N(Cc3ccc4c(c3)OCO4)C(=O)[C@@H]2C2c3ccccc3C=CN21 (stereo not given in full) | 37.5 | . | 81.9 | . | / | .
N#CCCn1cc(/C=C2\NC(=S)N(c3ccccc3)C2=O)c(-c2ccc(F)cc2)n1 | . | . | . | . | . | /
CCOC(=O)c1cccc(NC(=O)CN(C)S(=O)(=O)c2ccc(Br)s2)c1 | / | / | / | / | . | /
CCN(CC)S(=O)(=O)c1cccc(C(=O)NCC2CCCO2)c1 (stereo not given) | . | . | . | . | . | /
COc1ccc2[nH]c3c(c2c1)CCN[C@]31C(=O)N(Cc2cn(Cc3ccccc3)nn2)c2ccccc21 | / | / | / | / | . | /
COC(=O)Cc1c(C)[nH]n(-c2cc(Cl)cc(Cl)c2)c1=O | 46.7 | . | . | . | . | .
COc1ccc(C(=O)CSc2nnc(Cc3ccccc3)o2)cc1 | 37.9 | . | . | . | . | .
NC(=O)c1ncn([C@@H]2O[C@H](C(=O)N[C@H](Cc3ccccc3)C(=O)N3CCN(CC(=O)Nc4ccccn4)CC3)[C@@H](O)[C@H]2O)n1 | / | / | / | / | . | /
Cc1ccc(S(=O)(=O)Oc2ccc(C3C4=C(CCCC4=O)N(CCC(=O)O)C4=C3C(=O)CCC4)cc2Cl)cc1 | 61.8 | . | . | . | . | 60.8
